Measurements published in ChEMBL document CHEMBL1158452, “Na+ currents in cardioprotection: better to be late” (J Med Chem, 2009).
Calls of active or inactive are those of the source. The rule behind the calls is not given here.

Tests used:
[1] = target: T1, Sodium channel protein type 5 subunit alpha (Homo sapiens, UniProt Q14524); assay: Inhibition of human Nav1.5 channel expressed in HEK293 cells assessed as blockade of veratridine-induced late inward sodium current elicited at -30 mV from holding potential -90 mV at 10 uM by patch clamp method; assay type: cell-based
T1 sequence (Q14524 whole entry): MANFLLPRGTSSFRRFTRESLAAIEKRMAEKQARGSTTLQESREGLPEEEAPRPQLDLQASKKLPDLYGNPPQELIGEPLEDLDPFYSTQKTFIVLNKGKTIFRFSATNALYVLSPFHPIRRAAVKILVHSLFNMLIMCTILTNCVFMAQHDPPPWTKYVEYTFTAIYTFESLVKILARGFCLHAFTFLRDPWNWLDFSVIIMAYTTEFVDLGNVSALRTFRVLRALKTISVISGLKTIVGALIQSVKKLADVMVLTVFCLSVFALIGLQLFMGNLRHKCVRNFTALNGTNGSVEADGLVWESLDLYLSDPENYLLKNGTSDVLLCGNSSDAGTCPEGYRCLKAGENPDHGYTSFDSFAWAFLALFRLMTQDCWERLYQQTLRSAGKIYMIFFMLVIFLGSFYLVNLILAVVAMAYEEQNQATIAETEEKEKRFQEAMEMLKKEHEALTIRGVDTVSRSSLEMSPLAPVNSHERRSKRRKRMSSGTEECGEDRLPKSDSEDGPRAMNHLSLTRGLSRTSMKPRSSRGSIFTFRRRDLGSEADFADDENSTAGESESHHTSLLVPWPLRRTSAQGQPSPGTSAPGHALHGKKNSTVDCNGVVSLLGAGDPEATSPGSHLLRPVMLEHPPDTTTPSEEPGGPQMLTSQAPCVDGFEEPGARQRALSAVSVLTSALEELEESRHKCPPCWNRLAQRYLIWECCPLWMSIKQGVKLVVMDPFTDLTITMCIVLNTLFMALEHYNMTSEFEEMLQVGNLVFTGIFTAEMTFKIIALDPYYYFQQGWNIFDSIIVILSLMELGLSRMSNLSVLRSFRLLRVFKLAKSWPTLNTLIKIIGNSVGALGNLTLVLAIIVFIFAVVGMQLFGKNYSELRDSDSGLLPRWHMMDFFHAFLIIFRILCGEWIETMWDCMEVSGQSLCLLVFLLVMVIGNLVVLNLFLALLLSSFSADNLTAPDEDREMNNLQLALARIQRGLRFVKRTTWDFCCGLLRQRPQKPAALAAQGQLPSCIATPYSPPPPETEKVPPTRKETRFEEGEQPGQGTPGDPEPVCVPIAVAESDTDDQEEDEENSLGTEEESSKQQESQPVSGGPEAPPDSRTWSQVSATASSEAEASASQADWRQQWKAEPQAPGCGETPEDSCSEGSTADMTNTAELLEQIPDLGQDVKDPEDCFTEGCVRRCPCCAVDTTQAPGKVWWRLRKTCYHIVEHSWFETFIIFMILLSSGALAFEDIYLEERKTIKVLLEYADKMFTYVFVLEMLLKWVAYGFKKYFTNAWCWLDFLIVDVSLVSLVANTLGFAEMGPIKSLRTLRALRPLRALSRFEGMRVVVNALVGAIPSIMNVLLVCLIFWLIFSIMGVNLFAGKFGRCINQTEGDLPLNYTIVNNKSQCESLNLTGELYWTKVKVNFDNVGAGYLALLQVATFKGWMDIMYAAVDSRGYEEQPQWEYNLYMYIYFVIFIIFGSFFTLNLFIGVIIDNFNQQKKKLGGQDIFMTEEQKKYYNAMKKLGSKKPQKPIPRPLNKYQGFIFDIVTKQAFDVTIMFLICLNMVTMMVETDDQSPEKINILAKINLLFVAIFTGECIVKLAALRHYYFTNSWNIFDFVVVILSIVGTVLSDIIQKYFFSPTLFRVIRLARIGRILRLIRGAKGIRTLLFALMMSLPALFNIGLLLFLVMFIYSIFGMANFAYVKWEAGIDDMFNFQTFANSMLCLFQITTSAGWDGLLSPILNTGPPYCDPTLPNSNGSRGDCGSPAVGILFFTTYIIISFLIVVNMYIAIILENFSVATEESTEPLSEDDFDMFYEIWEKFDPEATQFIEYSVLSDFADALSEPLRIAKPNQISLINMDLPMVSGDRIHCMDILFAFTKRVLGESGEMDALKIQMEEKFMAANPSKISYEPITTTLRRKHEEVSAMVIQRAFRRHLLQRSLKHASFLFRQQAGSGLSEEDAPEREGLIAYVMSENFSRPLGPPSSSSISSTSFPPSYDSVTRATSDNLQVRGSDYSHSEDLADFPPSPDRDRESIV
Summary of the method: (§1)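 HEK293 cells expressing hNaV1.5, room temperature (19-22 °C). Pipette (mmol): NaCl 10, CsCl 110, CaCl2 1, HEPES 10, EGTA 10, Mg-ATP 5, glucose 10, pH 7.3; bath: NaCl 30, CsCl 100, MgCl2 2, CaCl2 2, HEPES 10, glucose 5, pH 7.4. Veratridine 40 μM; 350 ms pulses to -30 mV at 0.2 Hz; late INa = mean current over last 10 ms; DMSO final 0.1%.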

[2] = target: T1, Sodium channel protein type 5 subunit alpha; assay: Inhibition of human Nav1.5 channel expressed in HEK293 cells assessed as blockade of veratridine-induced late inward sodium current elicited at -30 mV from holding potential -110 mV at 10 uM by patch clamp method; assay type: cell-based; summary of the method: as §1
[3] = system: Heart; assay: Cardioprotective activity in Langendorff-perfused guinea pig heart assessed as inhibition of global ischemia-induced diastolic contracture at 1 uM; assay type: functional; conditions: Cavia porcellus
Summary of the method: (§2)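 Female Hartley guinea pig hearts, Langendorff-perfused at constant 800 mm H2O with modified Krebs (pH 7.4, 95% O2/5% CO2), 37 °C, LV latex balloon. After 45-60 min equilibration, compound or vehicle perfused 15 min, then 50 min global normothermic ischemia and 60 min reperfusion; one concentration per heart. LVDP, end-diastolic pressure, heart rate, dP/dt, coronary flow recorded.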

[4] = species on record: Sus scrofa; assay: Cardioprotective activity against myocardial ischemia-reperfusion in Landrace pig heart assessed as prevention of post reperfusion injury after 48 hrs; assay type: functional, tissue-based
Summary of the method: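 Anaesthetised male Landrace pigs (18-25 kg); LCX occluded 60 min, reperfused 48 h. Compound i.v. bolus 10 min pre-ischemia plus infusion through occlusion and first 30 min reperfusion. Evans blue delineates area at risk, TTC (0.1%) stains viable tissue; 10 mm LV slices imaged; necrosis expressed as % of area at risk. Means ± SEM; ANOVA with Dunnett's test.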

[5] = system: Plasma; assay: Cardioprotective activity in […] Landrace pig assessed decrease in troponin 1 plasma level administered iv 60 mins before ischemia measured after 6 hrs of reperfusion; assay type: functional, organism-based; conditions: Sus scrofa
[6] = Cardioprotective activity in […] Landrace pig heart assessed decrease in myocardial infarct volume […] followed by 30 mins of reperfusion; assay type: functional, Sus scrofa; parameters: scale not given: the % may be the effect or the level left
[7] = Cardioprotective activity in […] Landrace pig heart assessed decrease in myocardial infarct size […]; assay type: functional, Sus scrofa; parameters: scale not given: the % may be the effect or the level left
[8] = system: Heart; assay: Cardiovascular activity in Langendorff-perfused guinea pig heart assessed as change in coronary vascular resistance at 1 uM; assay type: functional, Cavia porcellus; summary of the method: as §2
[9] = system: Sus scrofa; assay: Cardioprotective activity in […] Landrace pig heart assessed as change in blood flow administered iv 60 mins before ischemia followed by 48 hrs of reperfusion; assay type: functional, organism-based
[10] = species on record: Sus scrofa; assay: Cardioprotective activity in […] Landrace pig assessed enhancement of Na+ current; assay type: functional, organism-based
[11] = system: Sus scrofa; assay: Cardioprotective activity in […] Landrace pig heart assessed as change collateral circulation administered iv 60 mins before ischemia followed by 48 hrs of reperfusion; assay type: functional, organism-based
[12] = system: Heart; assay: Cardiovascular activity in Langendorff-perfused guinea pig heart assessed as change in left ventricular developed pressure at 1 uM; assay type: functional, Cavia porcellus; summary of the method: as §2
[13] = system: Heart; assay: Cardiovascular activity in Langendorff-perfused guinea pig heart assessed as change in heart rate at 1 uM; assay type: functional, Cavia porcellus; summary of the method: as §2
[14] = system: Cardiac atrium; conditions: Rattus norvegicus, Wistar, 1 uM

Compound	inhibition at 10 µM [1] [%]	inhibition at 10 µM [2] [%]	inhibition at 1 µM [3] [%]	other results
C[C@@H](CN[C@@H]1COc2ccccc2SC1)CSc1cccc(N)c1O	19	11		
C[C@@H](CN[C@@H]1COc2ccccc2SC1)CSc1cccc(F)c1O	40	38	54	
COc1cccc(SC[C@@H](C)CN[C@@H]2COc3ccccc3SC2)c1N	18	13	21	
Cc1cccc(SC[C@@H](C)CN[C@@H]2COc3ccccc3SC2)c1N	26	26	35	
CC(C)c1ccc(C(=O)N=C(N)N)cc1S(C)(=O)=O [CARIPORIDE]			6	Activity [4]: Active; Activity [5]: Active; Activity [6]: 6.8%
Cc1cccc(SC[C@@H](C)CN[C@@H]2COc3ccccc3SC2)c1O	87	73	70	Activity [7]: 3.5%; Activity [8]: -1.6 dyn.s.cm'-5.10'4; Activity [9]: inactive; Activity [4]: Active; Activity [5]: Active; Activity [10]: inactive; Activity [11]: inactive; Activity [12]: -5.9 mmHg; Activity [13]: 0.1 bpm
COc1ccccc1SC[C@@H](C)CN[C@@H]1COc2ccccc2SC1			65	
C[C@@H](CN[C@@H]1COc2ccccc2SC1)CSc1cccc(C(N)=O)c1O	65	59	43	
CCc1cccc(SC[C@@H](C)CN[C@@H]2COc3ccccc3SC2)c1O	56	56	13	
C[C@@H](CN[C@@H]1COc2ccccc2SC1)CSc1cccc2ccoc12	82	73	68	
C[C@@H](CN[C@@H]1COc2ccccc2SC1)CSc1cccc2cc[nH]c12	8	8		
C[C@@H](CN[C@@H]1COc2ccccc2SC1)CSc1cccc2ncoc12	26	16	84	
C[C@@H](CN[C@@H]1COc2ccccc2SC1)CSc1cccc2c1OCC2	56	47	72	
NC1=N[C@H](O)[C@H]2[C@H]3O[C@]4(O)O[C@@H]([C@@H](O)[C@@]2(N1)[C@@H]4O)[C@]3(O)CO				inhibition [14]: 64%
Cc1cccc(SC[C@@H](C)CN[C@@H]2COc3ccccc3SC2)c1CO	58	45	31	
C[C@@H](CN[C@@H]1COc2ccccc2SC1)CSc1cccc2c1OCO2	54	32	22	
C[C@@H](CN[C@@H]1COc2ccccc2SC1)CSc1cccc(F)c1N	19	11	33	
CC(C)c1cccc(SC[C@@H](C)CN[C@@H]2COc3ccccc3SC2)c1O	46	38		
COc1c(C)cccc1SC[C@@H](C)CN[C@@H]1COc2ccccc2SC1	32	28		
CCOc1ccccc1SC[C@@H](C)CN[C@@H]1COc2ccccc2SC1	54	41		
COc1cccc(SC[C@@H](C)CN[C@@H]2COc3ccccc3SC2)c1O	46	35	46	
Cc1ccccc1SC[C@@H](C)CN[C@@H]1COc2ccccc2SC1	14	11		
C[C@@H](CN[C@@H]1COc2ccccc2SC1)CSc1cccc2cn[nH]c12	44	34	73	
